Results: ChEMBL document CHEMBL3994571, “Caffeoyl Triterpenoid Esters as Potential Anti-ischemic Stroke Agents from Celastrus orbiculatus” (J Nat Prod, 2016)
The source made the active and inactive calls. The calls are words filed in the database; no cut-off is given here.

Assays:
[1] = tested on: SH-SY5Y; assay: Neuroprotective activity against oxygen glucose deprivation-induced cell death in human SH-SY5Y cells assessed as increase in cell viability at 10 uM treated at beginning of 24 hrs reoxygenation period by MTT assay; type: functional, cell-based
Procedure, shortened: (§1)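 SH-SY5Y cells seeded at 2 × 10⁴ cells/well. Medium replaced by glucose-free EBSS (pH 7.4), then 1 h hypoxia (85% N₂, 10% H₂, 5% CO₂, 37 °C). Reoxygenated under normal culture for 24 h, compound added at start of reoxygenation. MTT read at 490 nm, given as % of non-OGD control. Mean ± SEM from three independent experiments.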

[2] = tested on: SH-SY5Y; assay: Neuroprotective activity against oxygen glucose deprivation-induced cell death in human SH-SY5Y cells assessed as cell viability at 10 uM treated at beginning of 24 hrs reoxygenation period by MTT assay (reference value: 55.05 +/- 2.03%); type: functional; details: read-out: Activity; procedure, shortened: as §1
[3] = tested on: Rattus norvegicus; assay: Neuroprotective activity against middle cerebral artery occlusion-induced Sprague-Dawley rat ischemic stroke model assessed as reduction in neurological score at 10 mg/kg, iv dosed 2 hrs post onset of ischemia measured after 24 hrs of reperfusion […]; type: functional, organism-based
Procedure, shortened: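 Male Sprague-Dawley rats, 230–280 g, given 2 h filament MCAO under chloral hydrate anaesthesia, then reperfused. Edaravone as positive control. After 24 h reperfusion, deficits rated by modified Neurological Severity Score on an 18-point scale (motor, visual, tactile); higher means worse. n = 11–14.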

[4] = tested on: SH-SY5Y; assay: Neuroprotective activity in human SH-SY5Y cells assessed as reduction in oxygen glucose deprivation-induced morphological damage at 5 to 10 uM treated at beginning of 24 hrs reoxygenation period; type: functional, cell-based
Procedure, shortened: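 SH-SY5Y cells exposed to 1 h OGD in glucose-free EBSS (pH 7.4) under 85% N₂/10% H₂/5% CO₂ at 37 °C, then 24 h reoxygenation. Compound added after OGD at reoxygenation onset. Dendrite fragmentation and cell number assessed by morphological observation.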

[5] = tested on: SH-SY5Y; assay: Neuroprotective activity against oxygen glucose deprivation-induced cell death in human SH-SY5Y cells assessed as increase in cell viability treated at beginning of 24 hrs reoxygenation period by MTT assay; type: functional, cell-based; procedure, shortened: as §1
[6] = tested on: SH-SY5Y; assay: Cytotoxicity against human SH-SY5Y cells at 1 to 10 uM after 24 hrs by MTT assay; type: cell-based
Procedure, shortened: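 SH-SY5Y cells grown in 1:1 MEM/F12 with 10% FBS and penicillin/streptomycin at 37 °C, 5% CO₂. Seeded at 2 × 10⁴ cells/well. Normal cells without OGD exposed to compound. Viability by MTT: 3 h at 37 °C in dark, formazan dissolved in DMSO, absorbance at 490 nm.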

[7] = tested on: Rattus norvegicus; assay: Neuroprotective activity against middle cerebral artery occlusion-induced Sprague-Dawley rat ischemic stroke model assessed as decrease in brain infarct volume at 10 mg/kg, iv dosed 2 hrs post onset of ischemia measured after 24 hrs of reperfusion by TTC staining based assay relative to control; type: functional; set-up: scale not given: the % may be the effect or the level left
Procedure, shortened: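 Male Sprague-Dawley rats, 230–280 g, under chloral hydrate (400 mg/kg i.p.). Left MCA occluded 2 h by 4-0 nylon filament, then reperfused; body temperature kept at 37.0 ± 0.5 °C. Edaravone as positive control. After 24 h reperfusion, 2 mm coronal sections stained with 1% TTC for 15 min, then fixed in 4% paraformaldehyde. White tissue scored as infarct. n = 11–14.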

| Structure (SMILES) | Activity [1] | viability at 10 µM [2] | Activity [3] | Activity [4] | Activity [5] | Activity [6] | Activity [7] |
| --- | --- | --- | --- | --- | --- | --- | --- |
| C[C@H]1C(=O)CC[C@@H]2[C@]1(C)CC[C@H]1[C@@]2(C)CC[C@@]2(C)[C@@H]3C[C@](C)(COC(=O)/C=C/c4ccc(O)cc4)CC[C@]3(C)CC[C@]12C | inactive |  |  |  |  |  |  |
| C[C@H]1C(=O)CC[C@@H]2[C@]1(C)CC[C@H]1[C@@]2(C)CC[C@@]2(C)[C@@H]3C[C@](C)(COC(=O)/C=C/c4ccc(O)c(O)c4)CC[C@]3(C)CC[C@]12C | Active | 115% | Active | Active | Dose-dependent effect | Non-Toxic | 14.2% |
